ChEMBL document CHEMBL1123716, “Synthesis and tumor uptake of 5-halo-1-(2'-fluoro-2'-deoxy-beta-D-ribofuranosyl)[2-14C]uracils” (J Med Chem, 1987)
Several values for one entry are separate records, joined by “and”; a condition that tells them apart may be missing. Equal values may be shown once.

Experiments:
Settings in all cases: in vivo
[1] = tested on: Mus musculus; experiment: Tissue distribution in BDF1 female mice bearing an implanted lewis lung tumor after intravenous injection in git(Section of intestine) at 2 h.; type: ADME, organism-based
Summary of the method: (§1)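 Female BDF1 mice (18–20 g) with implanted Lewis lung tumor received the 2-14C compound by tail vein, 23–193 kBq in normal saline, reconstituted from a dry film just before use. Animals were killed at set times and tissues taken for 14C counting by combustion and liquid scintillation. Values are percent injected dose per gram wet tissue, mean ± standard deviation, six animals.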

[2] = tested on: Mus musculus; experiment: Tissue distribution in BDF1 female mice bearing an implanted lewis lung tumor after intravenous injection in kidney at 2 h.; type: ADME, organism-based; summary of the method: as §1
[3] = tested on: Mus musculus; experiment: Tissue distribution in BDF1 female mice bearing an implanted lewis lung tumor after intravenous injection in lung at 24 h.; type: ADME, organism-based
Summary of the method: (§2)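 Female BDF₁ mice (18–20 g) carrying transplanted Lewis lung tumor received 23–193 kBq of the [2-¹⁴C]-labeled nucleoside in normal saline via tail vein. The compound was stored as a dry film and reconstituted just before use. Animals were killed at set times, and tissue ¹⁴C was measured by combustion and liquid scintillation. Values are mean ± SD % injected dose per gram of wet tissue, n = 6.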

[4] = tested on: Mus musculus; experiment: Tissue distribution in BDF1 female mice bearing an implanted lewis lung tumor after intravenous injection in muscle at 8 h.; type: ADME, organism-based; summary of the method: as §2
[5] = tested on: Mus musculus; experiment: Tissue distribution in BDF1 female mice bearing an implanted lewis lung tumor after intravenous injection in skin at 4 h.; type: ADME, organism-based, Skin of body; summary of the method: as §2
[6] = tested on: Mus musculus; experiment: Tissue distribution in BDF1 female mice bearing an implanted lewis lung tumor after intravenous injection in blood at 24 h.; type: ADME, organism-based; summary of the method: as §1
[7] = tested on: Mus musculus; experiment: Tissue distribution in BDF1 female mice bearing an implanted lewis lung tumor after intravenous injection in skin at 1 h.; type: ADME, organism-based, Skin of body; summary of the method: as §2
[8] = tested on: Mus musculus; experiment: Tissue distribution in BDF1 female mice bearing an implanted lewis lung tumor after intravenous injection in muscle at 0.5 h.; type: ADME, organism-based; summary of the method: as §2
[9] = tested on: Mus musculus; experiment: Tissue distribution in BDF1 female mice bearing an implanted lewis lung tumor after intravenous injection in bone at 2 h.; type: ADME, organism-based; summary of the method: as §1
[10] = tested on: Mus musculus; experiment: Tissue distribution in BDF1 female mice bearing an implanted lewis lung tumor after intravenous injection in lung at 4 h; type: ADME, organism-based; summary of the method: as §2
[11] = tested on: Mus musculus; experiment: Tissue distribution in BDF1 female mice bearing an implanted lewis lung tumor after intravenous injection in kidney at 0.5 h.; type: ADME, organism-based; summary of the method: as §1
[12] = tested on: Mus musculus; experiment: Tissue distribution in BDF1 female mice bearing an implanted lewis lung tumor after intravenous injection in kidney at 4 h.; type: ADME, organism-based; summary of the method: as §2
[13] = tested on: Mus musculus; experiment: Tissue distribution in BDF1 female mice bearing an implanted lewis lung tumor after intravenous injection in stomach at 8 h.; type: ADME, organism-based
Summary of the method: (§3)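 Female BDF1 mice (18–20 g) carrying a transplanted Lewis lung tumor were given 23–193 kBq of the [2-14C]-labelled nucleoside in normal saline by tail vein. Animals were killed at set times. Tissue 14C was counted by liquid scintillation, after combustion or directly. Values are percent of injected dose per gram wet tissue, as mean ± standard deviation of six animals.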

[14] = tested on: Mus musculus; experiment: Tissue distribution in BDF1 female mice bearing an implanted lewis lung tumor after intravenous injection in spleen at 0.5 h.; type: ADME, organism-based; summary of the method: as §2
[15] = tested on: Mus musculus; experiment: Tissue distribution in BDF1 female mice bearing an implanted lewis lung tumor after intravenous injection in git(Section of intestine) at 0.5 h.; type: ADME, organism-based; summary of the method: as §1
[16] = tested on: Mus musculus; experiment: Tissue distribution in BDF1 female mice bearing an implanted lewis lung tumor after intravenous injection in tumor at 4 h.; type: ADME, organism-based; summary of the method: as §3
[17] = tested on: Mus musculus; experiment: Tissue distribution in BDF1 female mice bearing an implanted lewis lung tumor after intravenous injection in git(Section of intestine) at 0.25 h.; type: ADME, organism-based; summary of the method: as §1
[18] = tested on: Mus musculus; experiment: Tissue distribution in BDF1 female mice bearing an implanted lewis lung tumor after intravenous injection in muscle at 2 h.; type: ADME, organism-based; summary of the method: as §2
[19] = tested on: Mus musculus; experiment: Tissue distribution in BDF1 female mice bearing an implanted lewis lung tumor after intravenous injection in bone at 4 h.; type: ADME, organism-based; summary of the method: as §1
[20] = tested on: Mus musculus; experiment: Tissue distribution in BDF1 female mice bearing an implanted lewis lung tumor after intravenous injection in tumor at 0.5 h.; type: ADME, organism-based; summary of the method: as §3
[21] = tested on: Mus musculus; experiment: Tissue distribution in BDF1 female mice bearing an implanted lewis lung tumor after intravenous injection in stomach at 2 h.; type: ADME, organism-based; summary of the method: as §2
[22] = tested on: Mus musculus; experiment: Tissue distribution in BDF1 female mice bearing an implanted lewis lung tumor after intravenous injection in heart at 8 h.; type: ADME, organism-based; summary of the method: as §1
[23] = tested on: Mus musculus; experiment: Tissue distribution in BDF1 female mice bearing an implanted lewis lung tumor after intravenous injection in stomach at 1 h.; type: ADME, organism-based; summary of the method: as §2
[24] = tested on: Mus musculus; experiment: Tissue distribution in BDF1 female mice bearing an implanted lewis lung tumor after intravenous injection in bone at 0.5 h.; type: ADME, organism-based; summary of the method: as §1
[25] = tested on: Mus musculus; experiment: Tissue distribution in BDF1 female mice bearing an implanted lewis lung tumor after intravenous injection in skin at 0.5 h.; type: ADME, organism-based, Skin of body; summary of the method: as §2
[26] = tested on: Mus musculus; experiment: Tissue distribution in BDF1 female mice bearing an implanted lewis lung tumor after intravenous injection in lung at 0.25 h.; type: ADME, organism-based; summary of the method: as §2
[27] = tested on: Mus musculus; experiment: Tissue distribution in BDF1 female mice bearing an implanted lewis lung tumor after intravenous injection in blood at 2 h.; type: ADME, organism-based; summary of the method: as §1
[28] = tested on: Mus musculus; experiment: Tissue distribution in BDF1 female mice bearing an implanted lewis lung tumor after intravenous injection in bone at 1 h.; type: ADME, organism-based; summary of the method: as §1
[29] = tested on: Mus musculus; experiment: Tissue distribution in BDF1 female mice bearing an implanted lewis lung tumor after intravenous injection in bone at 8 h.; type: ADME, organism-based; summary of the method: as §1
[30] = tested on: Mus musculus; experiment: Tissue distribution in BDF1 female mice bearing an implanted lewis lung tumor after intravenous injection in kidney at 8 h.; type: ADME, organism-based; summary of the method: as §2
[31] = tested on: Mus musculus; experiment: Tissue distribution in BDF1 female mice bearing an implanted lewis lung tumor after intravenous injection in lung at 8 h.; type: ADME, organism-based; summary of the method: as §2
[32] = tested on: Mus musculus; experiment: Tissue distribution in BDF1 female mice bearing an implanted lewis lung tumor after intravenous injection in heart at 4 h.; type: ADME, organism-based; summary of the method: as §1
[33] = tested on: Mus musculus; experiment: Tissue distribution in BDF1 female mice bearing an implanted lewis lung tumor after intravenous injection in liver at 1 h.; type: ADME, organism-based; summary of the method: as §2
[34] = tested on: Mus musculus; experiment: Tissue distribution in BDF1 female mice bearing an implanted lewis lung tumor after intravenous injection in bone at 24 h.; type: ADME, organism-based; summary of the method: as §1
[35] = tested on: Mus musculus; experiment: Tissue distribution in BDF1 female mice bearing an implanted lewis lung tumor after intravenous injection in skin at 8 h.; type: ADME, organism-based, Skin of body; summary of the method: as §2
[36] = tested on: Mus musculus; experiment: Tissue distribution in BDF1 female mice bearing an implanted lewis lung tumor after intravenous injection in git(Section of intestine) at 4 h.; type: ADME, organism-based; summary of the method: as §1
[37] = tested on: Mus musculus; experiment: Tissue distribution in BDF1 female mice bearing an implanted lewis lung tumor after intravenous injection in kidney at 24 h.; type: ADME, organism-based; summary of the method: as §2
[38] = tested on: Mus musculus; experiment: Tissue distribution in BDF1 female mice bearing an implanted lewis lung tumor after intravenous injection in heart at 0.25 h.; type: ADME, organism-based; summary of the method: as §1
[39] = tested on: Mus musculus; experiment: Tissue distribution in BDF1 female mice bearing an implanted lewis lung tumor after intravenous injection in lung at 2 h.; type: ADME, organism-based; summary of the method: as §2
[40] = tested on: Mus musculus; experiment: Tissue distribution in BDF1 female mice bearing an implanted lewis lung tumor after intravenous injection in spleen at 1 h.; type: ADME, organism-based; summary of the method: as §2
[41] = tested on: Mus musculus; experiment: Tissue distribution in BDF1 female mice bearing an implanted lewis lung tumor after intravenous injection in liver at 4 h.; type: ADME, organism-based; summary of the method: as §2
[42] = tested on: Mus musculus; experiment: Tissue distribution in BDF1 female mice bearing an implanted lewis lung tumor after intravenous injection in liver at 2 h.; type: ADME, organism-based; summary of the method: as §2
[43] = tested on: Mus musculus; experiment: Tissue distribution in BDF1 female mice bearing an implanted lewis lung tumor after intravenous injection in spleen at 2 h.; type: ADME, organism-based; summary of the method: as §2
[44] = tested on: Mus musculus; experiment: Tissue distribution in BDF1 female mice bearing an implanted lewis lung tumor after intravenous injection in tumor at 8 h.; type: ADME, organism-based; summary of the method: as §3

SMILES: O=c1[nH]c(=O)n([C@H]2O[C@@H](CO)[C@H](O)[C@H]2F)cc1F
- Tissue distribution [1]: 0.11
- Tissue distribution [2]: 0.84
- Tissue distribution [3]: 0.005
- Tissue distribution [4]: 0.01
- Tissue distribution [5]: 0.11
- Tissue distribution [6]: 0.01
- Tissue distribution [7]: 0.43
- Tissue distribution [8]: 1.06
- Tissue distribution [9]: 0.11
- Tissue distribution [10]: 0.02
- Tissue distribution [11]: 21.9
- Tissue distribution [12]: 0.08
- Tissue distribution [13]: 0.01
- Tissue distribution [14]: 3.77
- Tissue distribution [15]: 1.59
- Tissue distribution [16]: 0.16
- Tissue distribution [17]: 3.35
- Tissue distribution [18]: 0.06
- Tissue distribution [19]: 0.07
- Tissue distribution [20]: 3.88
- Tissue distribution [21]: 0.07
- Tissue distribution [22]: 0.009
- Tissue distribution [23]: 0.38
- Tissue distribution [24]: 0.85
- Tissue distribution [25]: 1.18
- Tissue distribution [26]: 3.37
- Tissue distribution [27]: 0.06
- Tissue distribution [28]: 0.35
- Tissue distribution [29]: 0.03
- Tissue distribution [30]: 0.02
- Tissue distribution [31]: 0.01
- Tissue distribution [32]: 0.02
- Tissue distribution [33]: 0.53
- Tissue distribution [34]: 0.02
- Tissue distribution [35]: 0.01
- Tissue distribution [36]: 0.04
- Tissue distribution [37]: 0.01
- Tissue distribution [38]: 3.8
- Tissue distribution [39]: 0.07
- Tissue distribution [40]: 1.44
- Tissue distribution [41]: 0.02
- Tissue distribution [42]: 0.08
- Tissue distribution [43]: 0.29
- Tissue distribution [44]: 0.05

SMILES: O=c1[nH]c(=O)n([C@H]2O[C@@H](CO)[C@H](O)[C@H]2F)cc1Cl
- Tissue distribution [1]: 0.17
- Tissue distribution [2]: 1.6
- Tissue distribution [3]: 0.01
- Tissue distribution [4]: 0.03
- Tissue distribution [5]: 0.04
- Tissue distribution [6]: 0.01
- Tissue distribution [7]: 0.36
- Tissue distribution [8]: 0.78
- Tissue distribution [9]: 0.08
- Tissue distribution [10]: 0.06
- Tissue distribution [11]: 23.2
- Tissue distribution [12]: 0.33
- Tissue distribution [13]: 0.05
- Tissue distribution [14]: 1.08
- Tissue distribution [15]: 1.02
- Tissue distribution [16]: 0.23
- Tissue distribution [17]: 1.91
- Tissue distribution [18]: 0.15
- Tissue distribution [19]: 0.04
- Tissue distribution [20]: 1.82
- Tissue distribution [21]: 0.31
- Tissue distribution [22]: 0.03
- Tissue distribution [23]: 0.27
- Tissue distribution [24]: 0.41
- Tissue distribution [25]: 1.24
- Tissue distribution [26]: 2.73
- Tissue distribution [27]: 0.18
- Tissue distribution [28]: 0.17
- Tissue distribution [29]: 0.02
- Tissue distribution [30]: 0.09
- Tissue distribution [31]: 0.03
- Tissue distribution [32]: 0.06
- Tissue distribution [33]: 0.47 and 0.6
- Tissue distribution [34]: 0.01
- Tissue distribution [35]: 0.02
- Tissue distribution [36]: 0.06
- Tissue distribution [37]: 0.03
- Tissue distribution [38]: 3.07
- Tissue distribution [39]: 0.14
- Tissue distribution [40]: 0.48
- Tissue distribution [41]: 0.05
- Tissue distribution [42]: 0.15
- Tissue distribution [43]: 0.34
- Tissue distribution [44]: 0.07
